These results are taken from ChEMBL document CHEMBL3259662 (ACS Med Chem Lett, 2014).

One series deals with LLC-PK1. The experiment in a line: Cytotoxicity against pig LLC-PK1 cells assessed as cell viability after 48 hrs by neutral red uptake assay. The class given is cell-based, Sus scrofa. The settings on record: llc-pk1, 48 h. A digest of the protocol:
(§1)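 Neutral red uptake assay in human cancer lines SK-MEL, KB, BT-549 and SK-OV-3 and in noncancerous mammalian kidney cells VERO and LLC-PK1. The highest tested concentration was 10 μg/mL.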

Series [1] is described as follows: Selectivity index, ratio of cytotoxicity for human BT549 cells to IC50 for Cryptococcus neoformans ATCC 90113. The settings on record: read-out: Selectivity Index. The class given is toxicity, cell-based, BT-549.
Series [2] is described as follows: Selectivity index, ratio of cytotoxicity for human SKOV3 cells to IC50 for Cryptococcus neoformans ATCC 90113. The class given is toxicity, cell-based, SK-OV-3. Particulars: read-out: Selectivity Index.
The test system of another series is BT-549. In words: Cytotoxicity against human BT549 cells assessed as cell viability after 48 hrs by neutral red uptake assay. The class given is cell-based. The settings on record: bt-549, 48 h. A digest of the protocol: as §1
Another series deals with Pichia kudriavzevii. In words: Antifungal activity against Candida krusei by CLSI method. The class given is functional, organism-based.
Series [3] is described as follows: Selectivity index, ratio of cytotoxicity for pig LLC-PK1 cells to IC50 for Cryptococcus neoformans ATCC 90113. The class given is toxicity, cell-based. Particulars: read-out: Selectivity Index.
Series [4] relates to Cryptococcus neoformans. The experiment in a line: Antifungal activity against Cryptococcus neoformans ATCC 90113 at 20 ug/ml after 70 to 74 hrs by CLSI method. In kind it is functional, organism-based. A digest of the protocol: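 C. neoformans screened per the CLSI protocol at the highest tested concentration of 20 μg/mL. Compounds showing no activity at this level were scored not active.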

A short description of series [5]: Selectivity index, ratio of cytotoxicity for human SK-MEL cells to IC50 for Cryptococcus neoformans ATCC 90113. In kind it is toxicity, cell-based. Particulars: read-out: Selectivity Index.
In a further series the test system is Candida albicans. The experiment in a line: Antifungal activity against Candida albicans by CLSI method. The class given is functional, organism-based.
The subject of another series is KB. In words: Cytotoxicity against human KB cells assessed as cell viability after 48 hrs by neutral red uptake assay. In kind it is cell-based. A digest of the protocol:
as §1

The next series concerns Nakaseomyces glabratus. In words: Antifungal activity against Candida glabrata by CLSI method. In kind it is functional, organism-based.
The next series relates to SK-MEL. In words: Cytotoxicity against human SK-MEL cells assessed as cell viability after 48 hrs by neutral red uptake assay. The class given is cell-based. A digest of the protocol:
as §1

In another series the test system is Escherichia coli. The experiment in a line: Antibacterial activity against Escherichia coli ATCC 35218 after 16 to 20 hrs by CLSI method. The class given is functional, organism-based.
A short description of series [6]: Selectivity index, ratio of cytotoxicity for African green monkey Vero cells to IC50 for Cryptococcus neoformans ATCC 90113. The class given is toxicity, cell-based. Particulars: read-out: Selectivity Index.
The subject of series [7] is Cryptococcus neoformans. The experiment in a line: Antifungal activity against Cryptococcus neoformans ATCC 90113 after 70 to 74 hrs by CLSI method. In kind it is functional, organism-based. Particulars: for IC50 / MIC: Cryptococcus neoformans, ATCC 90113. A digest of the protocol:
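Growth inhibition of C. neoformans per the CLSI protocol. […] MIC is the lowest test concentration with no detectable growth. MFC is the lowest concentration killing 100% of the organism.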

A short description of series [8]: Retention time of the compound by reverse phase HPLC analysis. The class given is physicochemical. A digest of the protocol: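 Reverse-phase HPLC on a C-18 column (25 cm × 4.6 mm, 5 μM) at 1 mL/min over 40 min. The gradient ran 85−5% with A = 0.1% TFA in H2O and B = 0.1% TFA in CH3CN. Detection was at 220 nm.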
Series [9] can be described thus: Selectivity index, ratio of cytotoxicity for human KB cells to IC50 for Cryptococcus neoformans ATCC 90113. The class given is toxicity, cell-based. The settings on record: read-out: Selectivity Index.
The test system of a further series is Aspergillus fumigatus. In words: Antifungal activity against Aspergillus fumigatus by CLSI method. In kind it is functional, organism-based.
The subject of a further series is SK-OV-3. The experiment in a line: Cytotoxicity against human SKOV3 cells assessed as cell viability after 48 hrs by neutral red uptake assay. In kind it is cell-based. Particulars: sk-ov-3, 48 h. A digest of the protocol:
as §1

For the next series, the system named is Vero. The experiment in a line: Cytotoxicity against African green monkey Vero cells assessed as cell viability after 48 hrs by neutral red uptake assay. In kind it is cell-based. Particulars: chlorocebus sabaeus. A digest of the protocol: as §1
Series [10] concerns Staphylococcus aureus. In words: Antibacterial activity against Staphylococcus aureus ATCC 29213 by CLSI method. The class given is functional, organism-based.
Series [11] relates to Staphylococcus aureus. The experiment in a line: Antibacterial activity against methicillin-resistant Staphylococcus aureus ATCC 33591 after 16 to 20 hrs by CLSI method. The class given is functional, organism-based.
Series [12] relates to Cryptococcus neoformans. In words: Ratio of amphotericin B MFC to compound MFC for Cryptococcus neoformans ATCC 90113 after 70 to 74 hrs by CLSI method. The class given is functional.

Converted amounts (≈) assume the structure as drawn. The source made the active and inactive calls. The calls are words filed in the database; no cut-off is given here. Peptide text beside a SMILES is read from it. * marks the point of attachment. Boc = CC(C)(C)OC(=O)*

`COC(=O)[C@H](CCCNC(=N)N)NC(=O)[C@H](Cc1c[nH]c(-c2ccc(C)cc2)n1)NC(=O)[C@H](CCCNC(=N)N)NC(=O)OC(C)(C)C`: the Activity in the series on LLC-PK1, with BT-549, in the series on KB, with SK-MEL, with SK-OV-3 and in the series with Vero was over 10 µg/mL each time. The selectivity ratio in series [1], in series [2], in series [3], in series [5], in [6] and in [9] was over 1 in each case. The outcome in the series with Pichia kudriavzevii, with Cryptococcus neoformans [4], with Candida albicans, in the series on Nakaseomyces glabratus, with Escherichia coli and in the series with Aspergillus fumigatus was inactive. The IC50 in the series with Cryptococcus neoformans [7] stood at 9.71 µg/mL (≈ 14.5 µM). In series [8], this compound came in with a Retention_time of 14.76 min.

`CC(C)(C)OC(=O)N[C@@H](CCCNC(=N)N)C(=O)N[C@@H](Cc1c[nH]c(-c2ccc(C(C)(C)C)cc2)n1)C(=O)N[C@@H](CCCNC(=N)N)C(=O)NCc1ccccc1`: the Activity in the series with LLC-PK1, with BT-549, with KB, with SK-MEL, with SK-OV-3 and in the series with Vero was over 10 µg/mL throughout. Further, the selectivity ratio in series [1], in series [2], in series [3], in series [5], in [6] and in series [9] was over 55.6 in each case. In addition, the result in the series on Pichia kudriavzevii, with Candida albicans, in the series with Nakaseomyces glabratus, with Escherichia coli and in the series with Aspergillus fumigatus was inactive. Besides, the IC50 with Staphylococcus aureus [10] was 12.5 µg/mL (≈ 15.9 µM); in the series with Staphylococcus aureus [11] (Staphylococcus aureus, ATCC 33591, read-out: IC50) it was 11.5 µg/mL (≈ 14.6 µM); with Cryptococcus neoformans [7], 0.18 µg/mL (≈ 0.228 µM). The MBC100 entry in the series on Staphylococcus aureus [10] and in the series with Staphylococcus aureus [11] was “inactive” throughout. Also, the MIC was determined as 20 µg/mL (≈ 25.3 µM) with Staphylococcus aureus [10]; 20 µg/mL (≈ 25.3 µM) against Staphylococcus aureus [11] (Staphylococcus aureus, ATCC 33591); 0.63 µg/mL (≈ 0.798 µM) in the series on Cryptococcus neoformans [7]. In addition, the Ratio with Cryptococcus neoformans [12] turned out to be 2. In the series on Cryptococcus neoformans [7], this compound returned an MFC100 of 0.63 µg/mL (≈ 0.798 µM). Moreover, in series [8], the Retention_time amounted to 24.41 min.

Turning to `COc1ccc(-c2nc(C[C@H](NC(=O)[C@@H](N)CCCNC(=N)N)C(=O)N[C@@H](CCCNC(=N)N)C(=O)NCc3ccccc3)c[nH]2)cc1`, the Activity with LLC-PK1, in the series with BT-549, in the series on KB, in the series with SK-MEL, in the series with SK-OV-3 and with Vero was over 10 µg/mL throughout. Moreover, the selectivity ratio in series [1], in series [2], in series [3], in series [5], in series [6] and in [9] was over 23.3 each time. Moreover, the outcome in the series on Pichia kudriavzevii, with Candida albicans, in the series on Nakaseomyces glabratus, with Escherichia coli and with Aspergillus fumigatus was inactive. Moreover, the Ratio in the series on Cryptococcus neoformans [12] is reported as 2. Moreover, the MFC100 with Cryptococcus neoformans [7] amounted to 0.63 µg/mL (≈ 0.951 µM). In addition, the IC50 in the series on Cryptococcus neoformans [7] is 0.43 µg/mL (≈ 0.649 µM). Moreover, the MIC with Cryptococcus neoformans [7] came out at 0.63 µg/mL (≈ 0.951 µM).

In the case of `COC(=O)[C@H](CCCNC(=N)N)NC(=O)[C@H](Cc1c[nH]cn1)NC(=O)[C@H](CCCNC(=N)N)NC(=O)OC(C)(C)C` (Boc-Arg-His-Arg-OMe), the Activity in the series with LLC-PK1, in the series on BT-549, in the series on KB, with SK-MEL, with SK-OV-3 and in the series with Vero was over 10 µg/mL in each case. Besides, the outcome in the series on Pichia kudriavzevii, with Cryptococcus neoformans [4], in the series with Candida albicans, in the series on Nakaseomyces glabratus, with Escherichia coli and in the series with Aspergillus fumigatus was inactive. In addition, in series [8], the Retention_time is given as 10.75 min.

Consider `COC(=O)[C@H](CCCNC(=N)N)NC(=O)[C@H](Cc1c[nH]c(-c2ccccc2)n1)NC(=O)[C@H](CCCNC(=N)N)NC(=O)OC(C)(C)C`, for which the Activity in the series on LLC-PK1, in the series with BT-549, in the series on KB, in the series on SK-MEL, in the series on SK-OV-3 and in the series on Vero was over 10 µg/mL throughout. Moreover, the result in the series with Pichia kudriavzevii, with Cryptococcus neoformans [4], in the series on Candida albicans, in the series on Nakaseomyces glabratus, with Escherichia coli and with Aspergillus fumigatus was inactive. This compound also registered a concentration for half-maximal inhibition (IC50) in the series with Cryptococcus neoformans [7] of 10.4 µg/mL (≈ 15.8 µM). Moreover, the Retention_time in series [8] is reported as 11.89 min.

As to `N=C(N)NCCC[C@H](NC(=O)[C@H](Cc1c[nH]c(-c2ccc(-c3ccccc3)cc2)n1)NC(=O)[C@@H](N)CCCNC(=N)N)C(=O)NCc1ccccc1`, the Activity in the series on LLC-PK1, in the series with BT-549, in the series on KB, in the series with SK-MEL, in the series on SK-OV-3 and with Vero was over 10 µg/mL in each case. In addition, the selectivity ratio in series [1], in series [2], in series [3], in series [5], in [6] and in series [9] was over 100 each time. In addition, the outcome in the series on Pichia kudriavzevii, in the series on Candida albicans, with Nakaseomyces glabratus, with Escherichia coli and in the series with Aspergillus fumigatus was inactive. Further, the IC50 is 15.4 µg/mL (≈ 21.7 µM) with Staphylococcus aureus [10], “Not Active” in the series with Staphylococcus aureus [11] and 0.1 µg/mL (≈ 0.141 µM) with Cryptococcus neoformans [7]. Also, the MBC100 entry with Staphylococcus aureus [10] and in the series with Staphylococcus aureus [11] was “inactive” throughout. In addition, the MIC entry in the series with Staphylococcus aureus [10] and in the series with Staphylococcus aureus [11] was “inactive” in each case. In the series with Cryptococcus neoformans [12], the Ratio turned out to be 8. Further, the MFC100 against Cryptococcus neoformans [7] worked out at 0.16 µg/mL (≈ 0.226 µM). For the same compound, the MIC in the series on Cryptococcus neoformans [7] is 0.16 µg/mL (≈ 0.226 µM).

Regarding `COC(=O)[C@H](CCCNC(=N)N)NC(=O)[C@H](Cc1c[nH]cn1)NC(=O)[C@@H](N)CCCNC(=N)N` (H-Arg-His-Arg-OMe), the Activity with LLC-PK1, with BT-549, in the series with KB, in the series on SK-MEL, with SK-OV-3 and in the series with Vero was over 10 µg/mL each time. For the same compound, the outcome in the series with Pichia kudriavzevii, in the series with Cryptococcus neoformans [4], in the series on Candida albicans, in the series with Nakaseomyces glabratus, in the series with Escherichia coli and in the series with Aspergillus fumigatus was inactive. This compound also yielded an IC50 in the series with Cryptococcus neoformans [7] of 19 µg/mL (≈ 39.5 µM).
